ChEMBL document CHEMBL5724801, “EUbOPEN Chemogenomics Library - Multiplex” (2024)
Where “and” joins values, the source holds several entries; their conditions need not be identical. Equal values may be shown once.

Tested on: Fibroblast
Test: Multiplex assay against human fibroblast
Format: toxicity, cell-based
How it was run: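 Hoechst33342, BioTracker Green Microtubule Cytoskeleton Dye, MitoTracker Red and Annexin V Alexa Fluor 680 were added to live cells at seeding, and imaging on a CQ1 microscope at 37°C and 5% CO2 followed compound addition. Gating by CellPathfinder machine learning separated cells into Hoechst high-intensity objects or normal cells, then normal cells into healthy, pyknosed or fragmented nuclei, then pyknosed cells into mitotic or apoptotic. Per cents of healthy-nucleus cells are reported for the tubulin, mitochondrial-mass and membrane-permeability phenotypes.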

[1] = 12 h, 1 µM, compound concentration 1 uM
[2] = 12 h, 10 µM, compound concentration 10 uM
[3] = 24 h, 1 µM, compound concentration 1 uM
[4] = 24 h, 10 µM, compound concentration 10 uM
[5] = 48 h, 1 µM, compound concentration 1 uM
[6] = 48 h, 10 µM, compound concentration 10 uM

CN1CCN2c3ccccc3Cc3ccccc3C2C1.Cl (configuration not stated) [MIANSERIN HYDROCHLORIDE]
Population Apoptotic (%) [1]: 55% and 38%
Population Fragmented Nuclei (%) [1]: 28% and 27%
Population Healthy Nuclei (%) [1]: 56% and 50%
Population Hoechst High Intensity Objects (%) [1]: 2% and 4%
Population Mitochondria Different-Phenotype (%) [1]: 0% and 5%
Population Mitotic Cells (%) [1]: 45% and 61%
Population Normal (%) [1]: 97% and 95%
Population Pyknosed Nuclei (%) [1]: 14% and 22%
Population Tubulin-Different-Phenotype (%) [1]: 31% and 56%
Total Cell Count [1]: 138 and 119
Population Apoptotic (%) [2]: 55% and 33%
Population Fragmented Nuclei (%) [2]: 15% and 24%
Population Healthy Nuclei (%) [2]: 68% and 48%
Population Hoechst High Intensity Objects (%) [2]: 5% and 6%
Population Membrane Permeable-Phenotype (%) [2]: 1% and 3%
Population Mitochondria Different-Phenotype (%) [2]: 3% and 7%
Population Mitotic Cells (%) [2]: 44% and 66%
Population Normal (%) [2]: 94% and 93%
Population Pyknosed Nuclei (%) [2]: 15% and 27%
Population Tubulin-Different-Phenotype (%) [2]: 14% and 40%
Total Cell Count [2]: 126 and 116
Population Apoptotic (%) [3]: 52% and 36%
Population Fragmented Nuclei (%) [3]: 32% and 30%
Population Healthy Nuclei (%) [3]: 55% and 50%
Population Hoechst High Intensity Objects (%) [3]: 2% and 3%
Population Membrane Permeable-Phenotype (%) [3]: 0% and 6%
Population Mitochondria Different-Phenotype (%) [3]: 2% and 1%
Population Mitotic Cells (%) [3]: 47% and 63%
Population Normal (%) [3]: 97% and 96%
Population Pyknosed Nuclei (%) [3]: 12% and 19%
Population Tubulin-Different-Phenotype (%) [3]: 29% and 53%
Total Cell Count [3]: 143 and 119
Population Apoptotic (%) [4]: 61% and 48%
Population Fragmented Nuclei (%) [4]: 14% and 31%
Population Healthy Nuclei (%) [4]: 73% and 47%
Population Hoechst High Intensity Objects (%) [4]: 5% and 4%
Population Membrane Permeable-Phenotype (%) [4]: 0% and 10%
Population Mitochondria Different-Phenotype (%) [4]: 1% and 5%
Population Mitotic Cells (%) [4]: 38% and 52%
Population Normal (%) [4]: 95%
Population Pyknosed Nuclei (%) [4]: 11% and 20%
Total Cell Count [4]: 120 and 127
Population Apoptotic (%) [5]: 78% and 46%
Population Fragmented Nuclei (%) [5]: 35% and 36%
Population Healthy Nuclei (%) [5]: 55% and 51%
Population Hoechst High Intensity Objects (%) [5]: 2% and 3%
Population Membrane Permeable-Phenotype (%) [5]: 0% and 3%
Population Mitochondria Different-Phenotype (%) [5]: 2% and 10%
Population Mitotic Cells (%) [5]: 21% and 53%
Population Normal (%) [5]: 97% and 96%
Population Pyknosed Nuclei (%) [5]: 9% and 11%
Population Tubulin-Different-Phenotype (%) [5]: 35% and 50%
Total Cell Count [5]: 151 and 116
Population Apoptotic (%) [6]: 57% and 38%
Population Fragmented Nuclei (%) [6]: 15% and 29%
Population Healthy Nuclei (%) [6]: 71% and 55%
Population Hoechst High Intensity Objects (%) [6]: 5% and 3%
Population Membrane Permeable-Phenotype (%) [6]: 0% and 10%
Population Mitochondria Different-Phenotype (%) [6]: 2% and 1%
Population Mitotic Cells (%) [6]: 42% and 61%
Population Normal (%) [6]: 94% and 96%
Population Pyknosed Nuclei (%) [6]: 12% and 14%
Population Tubulin-Different-Phenotype (%) [6]: 16% and 37%
Total Cell Count [6]: 115 and 125

CCNC1(C(N)=O)CCN(c2ncnc3c2nc(-c2ccccc2Cl)n3-c2ccc(Cl)cc2)CC1 [OTENABANT]
Population Apoptotic (%) [1]: 26% and 37%
Population Fragmented Nuclei (%) [1]: 19% and 25%
Population Healthy Nuclei (%) [1]: 63% and 48%
Population Hoechst High Intensity Objects (%) [1]: 6% and 2%
Population Membrane Permeable-Phenotype (%) [1]: 1% and 6%
Population Mitochondria Different-Phenotype (%) [1]: 7% and 10%
Population Mitotic Cells (%) [1]: 73% and 62%
Population Normal (%) [1]: 93% and 97%
Population Pyknosed Nuclei (%) [1]: 17% and 26%
Population Tubulin-Different-Phenotype (%) [1]: 44% and 50%
Total Cell Count [1]: 161 and 156
Population Apoptotic (%) [2]: 57% and 40%
Population Fragmented Nuclei (%) [2]: 22% and 30%
Population Healthy Nuclei (%) [2]: 64% and 48%
Population Hoechst High Intensity Objects (%) [2]: 4% and 3%
Population Membrane Permeable-Phenotype (%) [2]: 0% and 12%
Population Mitochondria Different-Phenotype (%) [2]: 16% and 18%
Population Mitotic Cells (%) [2]: 42% and 59%
Population Normal (%) [2]: 95% and 96%
Population Pyknosed Nuclei (%) [2]: 12% and 21%
Population Tubulin-Different-Phenotype (%) [2]: 90% and 87%
Total Cell Count [2]: 170 and 216
Population Apoptotic (%) [3]: 26% and 34%
Population Fragmented Nuclei (%) [3]: 17% and 27%
Population Healthy Nuclei (%) [3]: 66% and 43%
Population Hoechst High Intensity Objects (%) [3]: 4% and 5%
Population Membrane Permeable-Phenotype (%) [3]: 0% and 9%
Population Mitochondria Different-Phenotype (%) [3]: 8% and 14%
Population Mitotic Cells (%) [3]: 73% and 65%
Population Normal (%) [3]: 95% and 94%
Population Pyknosed Nuclei (%) [3]: 15% and 29%
Population Tubulin-Different-Phenotype (%) [3]: 44% and 57%
Total Cell Count [3]: 154 and 155
Population Apoptotic (%) [4]: 54%
Population Fragmented Nuclei (%) [4]: 22% and 37%
Population Healthy Nuclei (%) [4]: 64% and 48%
Population Hoechst High Intensity Objects (%) [4]: 2% and 5%
Population Membrane Permeable-Phenotype (%) [4]: 0% and 7%
Population Mitochondria Different-Phenotype (%) [4]: 37% and 30%
Population Mitotic Cells (%) [4]: 45%
Population Normal (%) [4]: 97% and 94%
Population Pyknosed Nuclei (%) [4]: 12% and 13%
Population Tubulin-Different-Phenotype (%) [4]: 96% and 88%
Total Cell Count [4]: 174 and 235
Population Apoptotic (%) [5]: 68% and 59%
Population Fragmented Nuclei (%) [5]: 18% and 33%
Population Healthy Nuclei (%) [5]: 69% and 42%
Population Hoechst High Intensity Objects (%) [5]: 8% and 5%
Population Membrane Permeable-Phenotype (%) [5]: 0% and 13%
Population Mitotic Cells (%) [5]: 31% and 40%
Population Normal (%) [5]: 91% and 94%
Population Pyknosed Nuclei (%) [5]: 12% and 23%
Population Tubulin-Different-Phenotype (%) [5]: 41% and 72%
Total Cell Count [5]: 167 and 143
Population Apoptotic (%) [6]: 78% and 61%
Population Fragmented Nuclei (%) [6]: 30% and 46%
Population Healthy Nuclei (%) [6]: 61% and 47%
Population Hoechst High Intensity Objects (%) [6]: 8% and 2%
Population Membrane Permeable-Phenotype (%) [6]: 0% and 7%
Population Mitochondria Different-Phenotype (%) [6]: 49% and 26%
Population Mitotic Cells (%) [6]: 21% and 38%
Population Normal (%) [6]: 91% and 97%
Population Pyknosed Nuclei (%) [6]: 8% and 6%
Population Tubulin-Different-Phenotype (%) [6]: 92% and 89%
Total Cell Count [6]: 187 and 299

Cc1noc(C)c1-c1cnc2c(-c3ccc(C(=O)O)cc3)cn([C@@H](C)c3ccccn3)c2c1 [PLX-51107]
Population Apoptotic (%) [1]: 4.44% and 12.9%
Population Fragmented Nuclei (%) [1]: 10.26% and 3.93%
Population Healthy Nuclei (%) [1]: 66.67% and 82.53%
Population Hoechst High Intensity Objects (%) [1]: 0%
Population Membrane Permeable-Phenotype (%) [1]: 4.62% and 1.06%
Population Mitochondria Different-Phenotype (%) [1]: 10% and 6.88%
Population Mitotic Cells (%) [1]: 95.56% and 87.1%
Population Normal (%) [1]: 100%
Population Pyknosed Nuclei (%) [1]: 23.08% and 13.54%
Population Tubulin-Different-Phenotype (%) [1]: 11.54% and 14.81%
Total Cell Count [1]: 195 and 229
Population Apoptotic (%) [2]: 16.13% and 16.67%
Population Fragmented Nuclei (%) [2]: 6.25% and 5.33%
Population Healthy Nuclei (%) [2]: 78.85% and 82.38%
Population Hoechst High Intensity Objects (%) [2]: 0%
Population Membrane Permeable-Phenotype (%) [2]: 4.27% and 2.99%
Population Mitochondria Different-Phenotype (%) [2]: 12.8% and 10.95%
Population Mitotic Cells (%) [2]: 83.87% and 83.33%
Population Normal (%) [2]: 100%
Population Pyknosed Nuclei (%) [2]: 14.9% and 12.3%
Population Tubulin-Different-Phenotype (%) [2]: 14.63% and 21.89%
Total Cell Count [2]: 208 and 244
Population Fragmented Nuclei (%) [3]: 8.57% and 3.9%
Population Healthy Nuclei (%) [3]: 78.1% and 88.31%
Population Hoechst High Intensity Objects (%) [3]: 0%
Population Membrane Permeable-Phenotype (%) [3]: 2.44% and 0.98%
Population Mitochondria Different-Phenotype (%) [3]: 4.88% and 3.43%
Population Mitotic Cells (%) [3]: 82.14% and 94.44%
Population Normal (%) [3]: 100%
Population Pyknosed Nuclei (%) [3]: 13.33% and 7.79%
Population Tubulin-Different-Phenotype (%) [3]: 7.32% and 10.29%
Total Cell Count [3]: 210 and 231
Population Apoptotic (%) [4]: 20% and 14.81%
Population Fragmented Nuclei (%) [4]: 7.04% and 7.47%
Population Healthy Nuclei (%) [4]: 85.43% and 81.33%
Population Hoechst High Intensity Objects (%) [4]: 0%
Population Membrane Permeable-Phenotype (%) [4]: 3.53% and 2.04%
Population Mitochondria Different-Phenotype (%) [4]: 11.18% and 6.63%
Population Mitotic Cells (%) [4]: 80% and 85.19%
Population Normal (%) [4]: 100%
Population Pyknosed Nuclei (%) [4]: 7.54% and 11.2%
Population Tubulin-Different-Phenotype (%) [4]: 12.94% and 15.31%
Total Cell Count [4]: 199 and 241
Population Apoptotic (%) [5]: 30%
Population Fragmented Nuclei (%) [5]: 11.06% and 8.8%
Population Healthy Nuclei (%) [5]: 84.13% and 87.2%
Population Hoechst High Intensity Objects (%) [5]: 0%
Population Membrane Permeable-Phenotype (%) [5]: 0.57% and 3.67%
Population Mitotic Cells (%) [5]: 70%
Population Normal (%) [5]: 100%
Population Pyknosed Nuclei (%) [5]: 4.81% and 4%
Population Tubulin-Different-Phenotype (%) [5]: 4.57% and 11.93%
Total Cell Count [5]: 208 and 250
Population Apoptotic (%) [6]: 28.57% and 50%
Population Fragmented Nuclei (%) [6]: 7% and 9.25%
Population Healthy Nuclei (%) [6]: 86% and 83.7%
Population Hoechst High Intensity Objects (%) [6]: 0%
Population Membrane Permeable-Phenotype (%) [6]: 3.49% and 1.05%
Population Mitotic Cells (%) [6]: 71.43% and 50%
Population Normal (%) [6]: 100%
Population Pyknosed Nuclei (%) [6]: 7% and 7.05%
Population Tubulin-Different-Phenotype (%) [6]: 10.47% and 9.47%
Total Cell Count [6]: 200 and 227
